These results are taken from ChEMBL document CHEMBL1132173, “Novel derivatives of 2-pyridinemethylamine as selective, potent, and orally active agonists at 5-HT1A receptors” (J Med Chem, 1999).

The species entered for experiment [1] is Rattus norvegicus. In words: Maximum inhibition of immobility in the rat.(Expressed as percentage of immobility observed in vehicle controls). Type of experiment: functional. In a few lines: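 Rat forced swim: 15 min pre-swim in 17 cm water at 25 °C, then 5 min test 24 h later with blind scoring of immobility. Oral dosing (10 mL/kg) 60 min before the test, n = 10 per dose. Inhibition is the difference in median immobility from vehicle controls, as % of the control median.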

The subject of experiment [2] is Rattus norvegicus. In words: Effective intraperitoneal dose in vivo in rat after 60 mins to induce lower lip retraction. It is filed as functional. As to conditions: ip, 1 h. Summed up: (§1)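 Observed in 10 min windows centred 15 and 60 min post-dose, 10 s each minute, scoring lower lip retraction present or absent (0–10).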
The target in experiment [3] is T1, Adrenergic receptor alpha-1 (Rattus norvegicus, UniProt P15823+P23944+P43140).
T1 sequence (P15823 whole entry): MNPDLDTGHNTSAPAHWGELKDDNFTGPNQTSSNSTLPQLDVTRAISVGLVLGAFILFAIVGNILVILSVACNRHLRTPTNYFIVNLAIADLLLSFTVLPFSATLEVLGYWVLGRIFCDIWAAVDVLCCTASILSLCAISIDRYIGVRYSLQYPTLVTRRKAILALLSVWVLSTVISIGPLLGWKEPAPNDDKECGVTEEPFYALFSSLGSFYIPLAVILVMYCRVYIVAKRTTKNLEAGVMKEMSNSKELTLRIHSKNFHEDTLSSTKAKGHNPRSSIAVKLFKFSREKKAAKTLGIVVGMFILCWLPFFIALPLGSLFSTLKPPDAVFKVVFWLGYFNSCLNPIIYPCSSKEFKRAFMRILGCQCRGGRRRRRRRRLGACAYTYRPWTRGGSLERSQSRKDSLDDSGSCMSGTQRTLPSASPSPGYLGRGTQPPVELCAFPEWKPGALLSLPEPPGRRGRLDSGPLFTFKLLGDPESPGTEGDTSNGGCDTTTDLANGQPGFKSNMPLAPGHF
T1 sequence (P23944 whole entry): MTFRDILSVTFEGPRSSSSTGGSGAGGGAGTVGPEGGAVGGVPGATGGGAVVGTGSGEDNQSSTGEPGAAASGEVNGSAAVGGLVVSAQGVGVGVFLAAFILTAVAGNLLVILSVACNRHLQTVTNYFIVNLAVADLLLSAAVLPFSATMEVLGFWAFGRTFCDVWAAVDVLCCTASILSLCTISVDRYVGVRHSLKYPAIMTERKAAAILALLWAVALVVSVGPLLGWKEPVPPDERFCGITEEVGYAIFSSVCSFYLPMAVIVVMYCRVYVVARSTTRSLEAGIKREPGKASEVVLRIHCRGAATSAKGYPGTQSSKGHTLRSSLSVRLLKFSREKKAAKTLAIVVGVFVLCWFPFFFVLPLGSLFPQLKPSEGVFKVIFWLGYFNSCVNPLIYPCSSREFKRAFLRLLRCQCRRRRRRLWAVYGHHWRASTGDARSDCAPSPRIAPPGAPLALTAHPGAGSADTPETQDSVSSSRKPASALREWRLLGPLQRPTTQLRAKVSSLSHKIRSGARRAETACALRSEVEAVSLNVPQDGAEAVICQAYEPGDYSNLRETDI
T1 sequence (P43140 whole entry): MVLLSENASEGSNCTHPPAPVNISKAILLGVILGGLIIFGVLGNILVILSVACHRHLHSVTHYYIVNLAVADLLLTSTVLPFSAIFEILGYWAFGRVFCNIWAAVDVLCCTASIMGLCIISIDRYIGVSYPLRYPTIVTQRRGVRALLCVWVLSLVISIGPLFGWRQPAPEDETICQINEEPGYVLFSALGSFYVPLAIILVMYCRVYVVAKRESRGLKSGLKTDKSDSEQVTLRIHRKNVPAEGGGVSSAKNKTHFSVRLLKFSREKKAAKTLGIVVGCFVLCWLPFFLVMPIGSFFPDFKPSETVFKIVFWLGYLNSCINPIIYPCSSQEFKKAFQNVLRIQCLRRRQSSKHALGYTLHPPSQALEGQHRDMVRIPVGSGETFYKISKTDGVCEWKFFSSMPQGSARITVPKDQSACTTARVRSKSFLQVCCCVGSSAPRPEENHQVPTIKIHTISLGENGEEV
The experiment in a line: Binding affinity towards Alpha-1 adrenergic receptor using prazosin as a radioligand in rat cortex. Summed up: (§2)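 Rat tissue membranes, competition against radioligand at 23 °C. Nonspecific binding: 5-HT for 5-HT1A (30 min), (+)-butaclamol for D2 (60 min), phentolamine for α1 (30 min). Tris HCl 50 mM pH 7.4 buffers. Filtration through glass-fibre filters, then scintillation counting. Run in triplicate; IC50 by nonlinear regression; Ki by Cheng–Prusoff; mean pKi of three determinations.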

For experiment [4], the system named is Rattus norvegicus. The experiment in a line: Induction of lower lip retraction in rat 60 min after administration, effective peroral dose determined in vivo. It is filed as functional. The conditions noted are these: po, 1 h. Summed up: as §1
The species entered for experiment [5] is Rattus norvegicus. The experiment in a line: Potency to produce a significant inhibition of immobility in the rat. It is filed as functional. Summed up:
(§3)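 Rat forced swim, 5 min test 24 h after a 15 min pre-swim, with oral dose (10 mL/kg) 60 min before the test, n = 10 per dose. Significant response: immobility <138 s, a value seen in <5% of vehicle controls. ED50 by linear interpolation of % responders.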

Experiment [6] has as its target T2, 5-hydroxytryptamine receptor 1A (Homo sapiens, UniProt P08908).
T2 sequence (P08908 whole entry): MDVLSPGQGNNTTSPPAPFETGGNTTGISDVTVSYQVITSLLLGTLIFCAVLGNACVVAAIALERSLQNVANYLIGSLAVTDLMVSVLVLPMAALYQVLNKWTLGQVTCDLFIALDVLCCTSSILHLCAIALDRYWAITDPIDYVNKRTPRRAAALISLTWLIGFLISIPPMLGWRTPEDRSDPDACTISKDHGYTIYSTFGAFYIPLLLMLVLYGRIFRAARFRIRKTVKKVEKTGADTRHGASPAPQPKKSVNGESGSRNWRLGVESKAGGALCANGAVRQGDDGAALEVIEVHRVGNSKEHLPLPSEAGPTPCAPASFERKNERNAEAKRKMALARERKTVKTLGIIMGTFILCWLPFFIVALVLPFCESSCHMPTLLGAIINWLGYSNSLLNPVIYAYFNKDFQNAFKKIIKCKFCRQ
In words: In vitro effective concentration required to inhibit forskolin-stimulated cAMP levels in HA7 cells expressing human 5-HT1A receptor. Type of experiment: functional, cell-based. In a few lines:
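HeLa HA7 cells stably expressing human 5-HT1A, at 80–90% confluency, antibiotic-free for 24 h. Preincubated 10 min at RT in DMEM/10 mM Hepes, then drug at 0.1 nM–100 µM with 100 µM forskolin and 100 µM IBMX for 10 min at RT. Stopped with 0.1 N HCl; cAMP by radioimmunoassay as % of forskolin control; pEC50.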
A general note: Cyclic AMP is a second messenger, typically raised through Gs and lowered through Gi signalling.

The test system of experiment [7] is Rattus norvegicus. In words: Effective intraperitoneal dose in vivo in rat after 15 mins to induce lower lip retraction. As to conditions: ip, 0.25 h. It is filed as functional. In a few lines:
as §1

Experiment [8] deals with Rattus norvegicus. In words: Effective dose in vivo in rat to induce lower lip retraction. Type of experiment: functional. Summed up:
as §1

The target in experiment [9] is T3, 5-hydroxytryptamine receptor 1A (Rattus norvegicus, UniProt P19327).
T3 sequence (P19327 whole entry): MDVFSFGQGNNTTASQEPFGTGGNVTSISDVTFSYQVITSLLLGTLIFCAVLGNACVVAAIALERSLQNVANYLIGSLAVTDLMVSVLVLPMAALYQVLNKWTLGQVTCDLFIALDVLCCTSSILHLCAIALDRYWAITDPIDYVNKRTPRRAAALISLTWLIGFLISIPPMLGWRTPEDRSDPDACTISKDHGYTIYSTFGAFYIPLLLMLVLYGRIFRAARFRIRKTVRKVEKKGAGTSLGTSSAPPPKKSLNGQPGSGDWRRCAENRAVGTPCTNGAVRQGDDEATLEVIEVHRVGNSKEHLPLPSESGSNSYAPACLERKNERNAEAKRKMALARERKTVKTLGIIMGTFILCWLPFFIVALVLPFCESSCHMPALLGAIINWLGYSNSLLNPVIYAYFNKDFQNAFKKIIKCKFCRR
The experiment in a line: Binding affinity towards 5-hydroxytryptamine 1A receptor in rat cortex using [3H]8-OH-DPAT as a radioligand. Summed up:
as §2

Experiment [10] is filed under the species Rattus norvegicus. The experiment in a line: Potency to produce a significant inhibition of immobility in the rat. It is filed as functional. In a few lines: as §3

As for `CN(C)c1cccc(CNCC2(F)CCN(C(=O)c3ccc(F)c(Cl)c3)CC2)n1`, in the experiment filed under Rattus norvegicus [1], the Inhibition (as a rule, the share of the control response that was lost under treatment) is listed as over 80%. Moreover, the ED50 (usually the dose that gives a 50% effect, or the effect in half of the subjects) in the experiment on Rattus norvegicus [2] is 0.11 mg/kg; in the experiment with Rattus norvegicus [4] it was 0.16 mg/kg; in the experiment listed under Rattus norvegicus [5], 0.16 mg/kg; with Rattus norvegicus [7] it was 0.29 mg/kg. Further, the “Log Ki” value in experiment [3] is given as -6.68. Besides, in experiment [6], it took 3.63 nM to reach a half-maximal effect (EC50).

Consider `O=C(c1ccc(Cl)c(Cl)c1)N1CCC(F)(CNCc2cccc(-n3cccn3)n2)CC1`, for which the EC50 – broadly, the concentration needed to bring the measured effect to its halfway point – in experiment [6] is 28.2 nM. The ED50 with Rattus norvegicus [8] was determined as 1.3 mg/kg. Moreover, the Ki (as a rule, the equilibrium dissociation constant of an inhibitor or competing ligand from its target) in experiment [9] was 0.204 nM.

On to `CNc1nc(CNCC2(F)CCN(C(=O)c3ccc(F)c(Cl)c3)CC2)ccc1C`, for which the Inhibition in the experiment listed under Rattus norvegicus [1] was over 80%. Moreover, the ED50 in the experiment filed under Rattus norvegicus [10] stood at 0.05 mg/kg; in the experiment with Rattus norvegicus [4] it was 0.08 mg/kg; in the experiment on Rattus norvegicus [7], 0.02 mg/kg. Moreover, in experiment [6], the midpoint of the response, the EC50, lay at 2.14 nM.
